# ChEMBL document CHEMBL1136302, “Modified 3-alkyl-1,8-dibenzylxanthines as GTP-competitive inhibitors of phosphoenolpyruvate carboxykinase” (Bioorg Med Chem Lett, 2003)
# Experiment: Inhibitory activity against human cytosolic phosphoenolpyruvate carboxykinase (PEPCK) enzyme
# Outline: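 Recombinant human cytosolic GST-PEPCK at room temperature in 30 mM potassium phosphate pH 7.6 with 0.3 mM GTP, 0.3 mM OAA, 3 mM MgCl2, 0.075 mM MnCl2, 1 mM DTT, 0.2 mM ADP, 1 mM NADH and 1 mg/mL BSA. Coupled to pyruvate kinase and lactate dehydrogenase (0.9 U/mL each). Absorbance change at 340 read over 20 min. Eight concentrations in duplicate, averaged; IC50 derived.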
row,SMILES,IC50 [µM]
1,CCCCn1c(=O)n(Cc2ccccc2)c(=O)c2[nH]c(Cc3ccc(NC(C)=O)cc3)nc21,8.15
2,CCCCn1c(=O)n(CCC)c(=O)c2[nH]c(C)nc21,375
3,CCCCn1c(=O)n(Cc2ccccc2F)c(=O)c2[nH]c(Cc3ccc(NC(C)=O)cc3)nc21,2.11

# Now from value to compound:
row,IC50 [µM],SMILES
1,225,C=CCn1c(=O)c2[nH]c(C)nc2n(CCCC)c1=O
2,100,C=CCn1c(=O)c2[nH]c(CC)nc2n(CCCC)c1=O
3,37,C=CCn1c(=O)c2[nH]c(Cc3ccc(N)cc3)nc2n(CCCC)c1=O

# Experiment: Inhibitory activity against human cytosolic phosphoenolpyruvate carboxykinase (PEPCK) enzyme at a concentration of 500 uM
# Outline: (§1)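 The same coupled GST-PEPCK assay was run in 30 mM potassium phosphate pH 7.6 at room temperature. It used 0.3 mM each of GTP and OAA, plus Mg2+/Mn2+, ADP, NADH and BSA, with pyruvate kinase and lactate dehydrogenase coupling. Rate was read at 340 over 20 min. Percent inhibition is given at the highest concentration tested, as the duplicate average.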
row,inhibition [%],SMILES
1,39,C=CCn1c(=O)c2[nH]cnc2n(CCCC)c1=O
2,34,C=CCn1c(=O)c2c(nc(C)n2CC)n(CCCC)c1=O
3,1.7,C=CCn1c(=O)c2[nH]c(-c3ccc(NC(C)=O)cc3)nc2n(CCCC)c1=O

# Experiment: Inhibitory activity against human cytosolic phosphoenolpyruvate carboxykinase (PEPCK) enzyme at a concentration of 25 uM
# Outline: as §1
row,inhibition [%],SMILES
1,46,CCCCn1c(=O)n(Cc2cccc(F)c2)c(=O)c2[nH]c(Cc3ccc(NC(C)=O)cc3)nc21
2,36,CCCCn1c(=O)n(CCOC)c(=O)c2[nH]c(Cc3ccc(NC(C)=O)cc3)nc21
3,29,C=CCn1c(=O)c2[nH]c(Cc3ccccc3)nc2n(CCCC)c1=O
